According to ChEMBL document CHEMBL3352149, “Promiscuity and selectivity in covalent enzyme inhibition: a systematic study of electrophilic fragments” (J Med Chem, 2014):
Calls of active or inactive are those of the source. The rule behind the calls is not given here.

Experiments:
[1] = test system: Escherichia coli; assay: Inhibition of Escherichia coli MetAP at 25 uM after 20 mins by HPLC analysis
Outline: (§1)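 Endpoint assay. Enzyme (50 nM) was preincubated with 25 μM compound for 20 min at 37 °C in 50 mM Tris pH 7.5, 100 mM NaCl, 100 μM CoCl2, 0.075% BSA. MGMM substrate (400 μM) was then added for 15 min (human MetAP-1) or 20 min (E. coli MetAP). Reactions were stopped with TFA. GMM product was quantified by RP-HPLC, UV 214 nm. Triplicate.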

[2] = molecular target: Methionine aminopeptidase 1 (Homo sapiens) (UniProt P53582); assay: Inhibition of human MetAP at 25 uM after 20 mins by HPLC analysis; outline: as §1
[3] = test system: Escherichia coli; assay: Inhibition of wild-type Escherichia coli MurA compound preincubated for 10 mins before substrate addition at 25 uM measured after 15 mins by LC-MS method
[4] = test system: Escherichia coli; assay: Inhibition of wild-type Escherichia coli MurB compound preincubated for 10 mins before substrate addition at 25 uM measured after 15 mins by LC-MS method
Outline: (§2)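 E. coli wild-type enzyme (4 nM) was preincubated with 25 μM compound for 10 min at 37 °C. Enzymatically generated nucleotide-sugar substrate (~200 μM) plus ATP (~200 μM), or NADPH 200 μM for MurB, was added for 10 min. Reactions were started with amino-acid cosubstrate (MurC–F) or EP-UNAG (MurB), run 15 min at 37 °C, and quenched with formic acid. Product was measured by negative-ESI LC-MS EIC peak area. MgCl2: MurC 10, MurD/E 2, MurF 5 mM; MurB had 5 mM KCl. All in 50 mM NH4HCO3, 0.07% BSA, 1% DMSO; triplicate.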

[5] = test system: Escherichia coli; assay: Inhibition of wild-type Escherichia coli MurC compound preincubated for 10 mins before substrate addition at 25 uM measured after 15 mins by LC-MS method; outline: as §2
[6] = test system: Escherichia coli; assay: Inhibition of wild-type Escherichia coli MurD compound preincubated for 10 mins before substrate addition at 25 uM measured after 15 mins by LC-MS method; outline: as §2
[7] = test system: Escherichia coli; assay: Inhibition of wild-type Escherichia coli MurE compound preincubated for 10 mins before substrate addition at 25 uM measured after 15 mins by LC-MS method; outline: as §2
[8] = test system: Escherichia coli; assay: Inhibition of wild-type Escherichia coli MurF compound preincubated for 10 mins before substrate addition at 25 uM measured after 15 mins by LC-MS method; outline: as §2
[9] = GSH reactivity of the compound assessed as adducts formation by RP-HPLC analysis
Outline: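 Fresh aqueous glutathione (10 mM solution) was added to 50 mM Tris-maleate buffer, pH 7.5. The reaction was started with compound from 10 mM DMSO stock (final 250 μM). Mixtures were followed by reversed-phase HPLC on an ODS column with a gradient to 100% B; rate constants are given in l·mol⁻¹·s⁻¹.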

[10] = test system: Escherichia coli; assay: Induction of covalent MurA enzyme adduct formation preincubated with UNAG substrate for 10 mins compound treated at 300 uM after 1 hr by ESI-MS analysis
Outline: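 E. coli MurA (25 μM) preincubated with UNAG 300 μM for 10 min at 37 °C, then test compound added at 300 μM. Incubation ran 60 min at 37 °C in 50 mM NH₄HCO₃, pH 7.9. Samples were spin-desalted on Sephadex G-25, then analysed by flow-injection positive-mode ESI-MS for enzyme adducts. Untreated enzyme served as control.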

[11] = test system: Escherichia coli; assay: Induction of covalent MurE enzyme adduct formation preincubated with UNAG substrate for 10 mins compound treated at 300 uM after 1 hr by ESI-MS analysis
[12] = test system: Escherichia coli; assay: Induction of covalent MetAP enzyme adduct formation at 300 uM after 1 hr by ESI-MS analysis
Outline: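 E. coli MetAP (25 μM) was incubated with 300 μM compound for 60 min at 37 °C in 50 mM NH4HCO3, pH 7.9, with 200 μM CoCl2. Untreated enzyme served as control. Samples were spin-desalted on Sephadex G-25 and analysed by flow-injection ESI-MS in positive mode (isocratic water/acetonitrile 95/5 with 0.1% formic acid), looking for covalent adducts.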

[13] = test system: HeLa; assay: Cytotoxicity against human HeLa cells assessed as reduction in cell viability after 24 hrs by CellTiter-Blue assay; format: cell-based
Outline: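 HeLa cells seeded in triplicate at 5×10^3 cells/well and grown 24 h at 37 °C/5% CO2. Compounds at varying concentrations were added as a 2x stock in phenol-red-free DMEM with FBS, penicillin/streptomycin, sodium pyruvate and L-glutamine, then left 24 h. Medium was replaced with CellTiter-Blue medium for 3 h. A570/A610 was read after background subtraction, as % of untreated controls; EC50 derived.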

[14] = molecular target: Genome polyprotein (dengue virus type 2) (UniProt P12823); assay: Inhibition of Dengue virus serotype 2 NS2B-NS3 protease at 50 uM
[15] = molecular target: Genome polyprotein (West Nile virus) (UniProt P06935); assay: Inhibition of West Nile virus NS2B-NS3 protease at 50 uM
[16] = molecular target: Prothrombin (Bos taurus) (UniProt P00735); assay: Inhibition of Bovine thrombin using Boc-Val-Pro-Arg-AMC as substrate compound preincubated at 25 uM for 15 mins by fluorescence assay
Outline: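 Bovine thrombin (final 10 nM) was preincubated 15 min with 25 μM compound in 50 mM Tris-HCl pH 7.5, 150 mM NaCl, 0.05% Tween 20. The reaction was started with Boc-Val-Pro-Arg-AMC (50 μM final). Fluorescence (ex 355/em 460 nm) was monitored continuously for 10 min; activity taken as slope (RFU/s). Triplicate.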

[17] = GSH reactivity of the compound assessed as half life by RP-HPLC analysis

Sequence of Genome polyprotein (West Nile virus) (P06935 whole entry): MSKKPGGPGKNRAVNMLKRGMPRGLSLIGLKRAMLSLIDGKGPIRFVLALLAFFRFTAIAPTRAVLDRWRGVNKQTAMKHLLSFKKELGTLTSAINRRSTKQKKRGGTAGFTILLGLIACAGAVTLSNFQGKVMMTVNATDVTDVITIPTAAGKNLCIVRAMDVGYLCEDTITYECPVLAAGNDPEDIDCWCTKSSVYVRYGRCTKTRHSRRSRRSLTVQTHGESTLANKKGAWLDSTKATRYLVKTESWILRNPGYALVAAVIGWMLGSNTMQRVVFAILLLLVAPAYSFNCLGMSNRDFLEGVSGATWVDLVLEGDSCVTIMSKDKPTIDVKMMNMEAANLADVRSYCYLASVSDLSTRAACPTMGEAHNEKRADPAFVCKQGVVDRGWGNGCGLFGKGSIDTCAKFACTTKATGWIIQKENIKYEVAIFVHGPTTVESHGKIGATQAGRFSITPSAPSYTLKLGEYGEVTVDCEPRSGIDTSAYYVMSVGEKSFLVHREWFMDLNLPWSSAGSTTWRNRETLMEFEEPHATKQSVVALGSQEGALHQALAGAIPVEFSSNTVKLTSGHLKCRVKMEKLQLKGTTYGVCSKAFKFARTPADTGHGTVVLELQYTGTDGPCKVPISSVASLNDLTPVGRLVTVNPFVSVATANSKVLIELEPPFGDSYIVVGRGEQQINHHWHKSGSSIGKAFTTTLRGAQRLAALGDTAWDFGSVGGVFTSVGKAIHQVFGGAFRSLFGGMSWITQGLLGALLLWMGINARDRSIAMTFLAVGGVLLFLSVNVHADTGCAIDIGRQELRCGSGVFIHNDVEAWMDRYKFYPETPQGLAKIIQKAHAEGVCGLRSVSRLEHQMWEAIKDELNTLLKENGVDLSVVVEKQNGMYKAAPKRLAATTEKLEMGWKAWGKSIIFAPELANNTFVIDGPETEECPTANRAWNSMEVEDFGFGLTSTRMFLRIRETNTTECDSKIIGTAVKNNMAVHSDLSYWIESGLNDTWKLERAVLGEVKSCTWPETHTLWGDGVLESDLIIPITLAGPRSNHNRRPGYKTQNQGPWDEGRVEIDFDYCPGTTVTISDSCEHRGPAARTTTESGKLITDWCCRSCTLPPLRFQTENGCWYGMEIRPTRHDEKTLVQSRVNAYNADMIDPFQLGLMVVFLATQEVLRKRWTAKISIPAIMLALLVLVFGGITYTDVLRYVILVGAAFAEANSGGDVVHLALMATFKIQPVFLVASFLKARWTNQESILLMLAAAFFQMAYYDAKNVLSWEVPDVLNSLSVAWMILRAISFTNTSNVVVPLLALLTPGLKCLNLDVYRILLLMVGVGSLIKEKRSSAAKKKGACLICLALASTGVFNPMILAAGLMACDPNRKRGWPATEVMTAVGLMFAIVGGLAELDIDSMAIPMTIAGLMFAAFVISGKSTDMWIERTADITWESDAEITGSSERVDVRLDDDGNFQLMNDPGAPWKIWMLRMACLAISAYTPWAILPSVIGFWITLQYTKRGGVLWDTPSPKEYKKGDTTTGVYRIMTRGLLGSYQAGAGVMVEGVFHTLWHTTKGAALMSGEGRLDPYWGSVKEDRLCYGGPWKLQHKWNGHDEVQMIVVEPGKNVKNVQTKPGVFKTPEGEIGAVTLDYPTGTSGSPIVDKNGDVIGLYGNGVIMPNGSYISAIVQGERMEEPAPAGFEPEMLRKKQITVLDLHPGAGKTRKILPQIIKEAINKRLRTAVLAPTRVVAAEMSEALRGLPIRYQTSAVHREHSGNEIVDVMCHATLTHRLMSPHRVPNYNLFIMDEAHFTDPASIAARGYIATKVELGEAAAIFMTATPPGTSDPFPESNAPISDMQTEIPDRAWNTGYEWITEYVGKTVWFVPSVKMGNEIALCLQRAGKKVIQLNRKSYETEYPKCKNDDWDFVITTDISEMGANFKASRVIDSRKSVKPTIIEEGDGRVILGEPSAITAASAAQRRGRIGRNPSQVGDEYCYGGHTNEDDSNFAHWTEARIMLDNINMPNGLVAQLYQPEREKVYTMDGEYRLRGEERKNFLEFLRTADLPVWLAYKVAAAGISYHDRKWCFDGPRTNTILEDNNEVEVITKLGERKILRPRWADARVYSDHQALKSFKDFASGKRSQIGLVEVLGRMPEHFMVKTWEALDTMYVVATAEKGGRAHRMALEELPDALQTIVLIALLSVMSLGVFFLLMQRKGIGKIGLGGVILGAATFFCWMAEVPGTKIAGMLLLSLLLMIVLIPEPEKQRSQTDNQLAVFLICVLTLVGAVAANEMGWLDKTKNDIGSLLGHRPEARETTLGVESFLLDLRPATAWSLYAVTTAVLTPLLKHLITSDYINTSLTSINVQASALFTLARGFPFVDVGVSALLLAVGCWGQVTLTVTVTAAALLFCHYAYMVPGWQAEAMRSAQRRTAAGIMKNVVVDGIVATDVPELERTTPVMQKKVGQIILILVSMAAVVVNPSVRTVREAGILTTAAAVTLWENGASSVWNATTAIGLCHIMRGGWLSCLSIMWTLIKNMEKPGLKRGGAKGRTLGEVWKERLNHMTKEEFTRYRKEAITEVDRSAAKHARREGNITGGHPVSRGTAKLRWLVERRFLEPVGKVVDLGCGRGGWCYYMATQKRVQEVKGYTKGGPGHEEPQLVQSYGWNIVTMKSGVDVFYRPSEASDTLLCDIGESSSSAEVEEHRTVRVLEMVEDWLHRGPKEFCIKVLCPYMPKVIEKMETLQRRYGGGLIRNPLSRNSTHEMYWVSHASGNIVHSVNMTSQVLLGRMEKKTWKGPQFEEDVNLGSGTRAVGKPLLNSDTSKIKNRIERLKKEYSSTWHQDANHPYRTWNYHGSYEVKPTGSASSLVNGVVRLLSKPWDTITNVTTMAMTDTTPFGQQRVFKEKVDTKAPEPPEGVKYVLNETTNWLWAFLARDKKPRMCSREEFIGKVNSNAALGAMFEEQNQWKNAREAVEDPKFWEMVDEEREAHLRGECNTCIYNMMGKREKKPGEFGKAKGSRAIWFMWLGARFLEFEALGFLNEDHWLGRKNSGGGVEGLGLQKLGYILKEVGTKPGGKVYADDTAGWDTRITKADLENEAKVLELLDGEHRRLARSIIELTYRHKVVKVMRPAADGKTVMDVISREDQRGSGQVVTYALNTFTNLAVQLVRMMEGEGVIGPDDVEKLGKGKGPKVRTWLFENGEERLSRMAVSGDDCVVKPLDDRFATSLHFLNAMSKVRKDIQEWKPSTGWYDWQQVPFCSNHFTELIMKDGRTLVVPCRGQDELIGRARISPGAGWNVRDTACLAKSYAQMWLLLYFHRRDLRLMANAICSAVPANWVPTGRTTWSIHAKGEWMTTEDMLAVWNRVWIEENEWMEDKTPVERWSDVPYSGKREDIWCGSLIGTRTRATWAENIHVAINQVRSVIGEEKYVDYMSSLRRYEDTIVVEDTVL

SMILES	inhibition [1] [%]	inhibition [2] [%]	inhibition [3] [%]	inhibition [4] [%]	inhibition [5] [%]	inhibition [6] [%]	inhibition [7] [%]	inhibition [8] [%]	Activity [9] [L/mol/s]	Activity [10]	Activity [11] [L/mol/s]	Activity [12] [L/mol/s]	EC50 [13] [µM]	inhibition [14] [%]	inhibition [15] [%]	inhibition [16] [%]	T1/2 [17] [h]
N#CCC(=O)Nc1ccccc1	< 15	< 15	< 15	< 15	< 15	< 15	23	< 15	< 0.1	inactive	< 0.1	< 0.1	> 100	< 15	< 15	< 15	–
CCCCNC(=O)C[S+](C)C	< 15	< 15	< 15	< 15	< 15	< 15	29	< 15	–	–	< 0.1	–	> 100	< 15	< 15	< 15	–
O=C(CCl)Nc1ccccc1	< 15	< 15	< 15	< 15	< 15	< 15	< 15	< 15	< 0.1	inactive	< 0.1	< 0.1	20.9	< 15	< 15	< 15	–
Cc1ccc(NC(=O)C2CC(Br)=NO2)cc1 (stereo unspecified)	19	< 15	< 15	< 15	< 15	< 15	< 15	< 15	< 0.1	–	–	–	–	< 15	22	< 15	> 200
O=C(NCCc1ccccc1)C1CC(Br)=NO1 (stereo unspecified)	< 15	< 15	< 15	16	< 15	18	23	< 15	< 0.1	–	–	–	–	< 15	< 15	< 15	> 200
O=C(Nc1ccc(F)cc1)C1CC(Br)=NO1 (stereo unspecified)	< 15	< 15	< 15	< 15	< 15	< 15	23	21	< 0.1	–	–	–	–	< 15	< 15	< 15	> 200
O=C(Nc1ccccc1)C1CC(Br)=NO1 (stereo unspecified)	< 15	< 15	< 15	< 15	< 15	< 15	< 15	< 15	< 0.1	inactive	< 0.1	< 0.1	> 100	< 15	< 15	< 15	> 200
